molecular target: Serotonin 3 (5-HT3) receptor; assay: Binding affinity for 5-HT3 receptor of NG108-15 cells using [3H]GR-65630; format: cell-based; conditions: not given
Procedure, shortened: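 Competition binding against 1 nM [3H]GR65630 (84.2 Ci/mmol; KD 0.7 nM); nonspecific binding defined with […]. Incubation 30 min at room temperature, then filtration on presoaked glass fiber filters, ice-cold buffer wash, scintillation counting. Log concentration vs percent inhibition fitted by nonlinear least squares assuming 100% maximal inhibition; Ki from IC50 via Cheng-Prusoff.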

Point of comparison: `NC1=Nc2cc(Cl)ccc2CN1`, Ki 0.034 µM. Against it:
- CC1N=C(N)N=C(N)N1c1cccc(Cl)c1 (stereo not given) — higher, > 10 µM
- Nc1nccc(Nc2cccc(Cl)c2)n1 — 43-fold higher, 1.46 µM
- Nc1ncnc(Nc2cccc(Cl)c2)n1 — higher, > 10 µM
- Nc1nc(Nc2cccc(Cl)c2)n[nH]1 — higher, > 10 µM
- Nc1nc2ccc(Cl)cc2[nH]1 — 21-fold higher, 0.725 µM
- Nc1ncnc(Nc2ccc3ccccc3c2)n1 — higher, > 10 µM
- CC1(C)N=C(N)N=C(N)N1c1cccc(Cl)c1 — higher, > 10 µM
- Nc1ncnc(Nc2ccccc2)n1 [AMANOZINE] — higher, > 10 µM

test system: not listed separately; assay: Partition coefficient in an aqueous 1-octanol buffer system by the shake-flask method; format: physicochemical; conditions: 1-octanol/aqueous buffer
Procedure, shortened: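 LogP_app by shake-flask in aqueous buffer/1-octanol at pH 7.4 (ionic strength 0.10 M NaCl), 23±1.0 °C. Aqueous-phase compound concentration measured spectrophotometrically; values are means of duplicate determinations run in triplicate.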

Point of comparison: `N=C(N)NC(=N)Nc1cccc(Cl)c1`, logD -0.38. Against it:
- N=C(N)Nc1cc(Cl)c(Cl)c(Cl)c1 — higher, 1.16
- NC(N)=Nc1cccc(Cl)c1 — lower, -0.64
- N=C(N)NC(=N)Nc1cc(Cl)c(Cl)c(Cl)c1 — higher, 1.47
- N=C(N)NC(=N)Nc1ccccc1 [PHENYL BIGUANIDE] — lower, -1.17
- N=C(N)Nc1ccccc1 [PHENYLGUANIDINE] — lower, -1.32
